ChEMBL document CHEMBL4190218, “Potent Inhibitor of Drug-Resistant HIV-1 Strains Identified from the Medicinal Plant Justicia gendarussa” (J Nat Prod, 2017)
pIC50: −log10 of the molar value.

How the values were obtained:
[1] = tested on: Human immunodeficiency virus 1; assay: Antiviral activity against HIV1 virions derived from […] or HIV/HA virions infected 293T cells using human A549 cells as target cells assessed as inhibition of viral replication using compound pre-mixed virions followed by incubation with target cells for 24 hrs by luciferase reporter gene assay based defective HIV1 pseudoviral assay; type: functional, organism-based; conditions: Human immunodeficiency virus 1, 24 h
Outline: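 Pseudovirions made by cotransfecting 293T cells with VSV-G, or HA plus NA, envelope plasmids and pNL4-3-Luc.R-.E- vector; supernatant collected at 48 h and filtered. A549 cells, 0.5 × 10^5/well in DMEM. Virus (~2 × 10^6 RLUs) premixed with sample, incubated with cells 24 h, then medium replaced. Luciferase read in lysates 48 h postinfection. Three experiments, each triplicate.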

[2] = tested on: Human immunodeficiency virus 1; assay: Antiviral activity against NRTI-resistant HIV1 isolate 1617-1 infected in PHA-stimulated human PBMC assessed as reduction in p24 level after 7 days by ELISA; type: functional, organism-based; conditions: Human immunodeficiency virus 1, isolate 1617-1, PBMC, 168 h
Outline: (§1)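 Donor PBMCs in R-3 medium (RPMI 1640, 15−20% FBS, 5% IL-2, penicillin/streptomycin, 2 mM L-glutamine), PHA-stimulated (2−3 μg/mL) 7 days; 1 × 10^5 cells/well with compound, challenged with 1000 TCID50 virus. p24 in supernatant by ELISA after 7 days. Seven concentrations (5, 1, 0.2, 0.04, 0.008, […], 0 μg/mL); IC50 versus no-drug wells; AZT positive control; three experiments, each triplicate.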

[3] = tested on: Human immunodeficiency virus 1; assay: Antiviral activity against HIV1 isolate LAV infected in PHA-stimulated human PBMC assessed as reduction in p24 level after 7 days by ELISA; type: functional, organism-based; conditions: Human immunodeficiency virus 1, isolate LAV, 168 h; outline: as §1
[4] = tested on: Human immunodeficiency virus 1; assay: Antiviral activity against NNRTI-resistant HIV1 isolate N119 infected in PHA-stimulated human PBMC assessed as reduction in p24 level after 7 days by ELISA; type: functional, organism-based; conditions: Human immunodeficiency virus 1, isolate N119, PBMC, 168 h; outline: as §1
[5] = tested on: Human immunodeficiency virus 1; assay: Antiviral activity against HIV1 isolate BAL infected in PHA-stimulated human PBMC assessed as reduction in p24 level after 7 days by ELISA; type: functional, organism-based; outline: as §1
[6] = tested on: Human immunodeficiency virus 1; assay: Antiviral activity against HIV1/VSV-G pseudovirus infected in human A549 cells assessed as downregulation of U5/gag gene expression at 0.005 ug/ml after 48 hrs by Taqman-based real-time PCR analysis; type: functional; conditions: Human immunodeficiency virus 1, A549, 48 h
Outline: (§2)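 A549 cells infected with VSV-G/HIV pseudovirus while treated with compound or AZT, 10-fold dilutions from 5 μg/mL, triplicate. After 48 h, cells processed for reverse transcription and TaqMan real-time PCR. R/U5 amplicon reads early transcripts, U5/gag reads late transcripts; GAPDH and 18S as internal controls.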

[7] = tested on: Human immunodeficiency virus 1; assay: Antiviral activity against HIV1 isolate 89.6 infected in PHA-stimulated human PBMC assessed as reduction in p24 level after 7 days by ELISA; type: functional, organism-based; outline: as §1
[8] = tested on: Human immunodeficiency virus 1; assay: Antiviral activity against HIV1 isolate LAV0.04 infected in PHA-stimulated human PBMC assessed as reduction in p24 level after 7 days by ELISA; type: functional, organism-based; outline: as §1
A549 = assay: Cytotoxicity against human A549 cells at 19 uM after 48 hrs by CellTiter 96 AQueous one solution cell proliferation assay; type: cell-based; conditions: a549, 48 h
Outline: (§3)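 About 5000 cells/well in DMEM with FBS and penicillin/streptomycin; compound in DMSO added next day, 24 h at 37 °C, 5% CO2, then medium replaced. At 48 h after addition, CellTiter 96 Aqueous One added for 4 h, stopped with 10% SDS, absorbance read at 450 nm.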

[9] = tested on: Human immunodeficiency virus 1; assay: Antiviral activity against HIV1 isolate SF162 infected in PHA-stimulated human PBMC assessed as reduction in p24 level after 7 days by ELISA; type: functional, organism-based; outline: as §1
[10] = tested on: Human immunodeficiency virus 1; assay: Antiviral activity against HIV1/VSV-G pseudovirus infected in human A549 cells assessed as downregulation of R/U5 gene expression at 0.005 ug/ml after 48 hrs by Taqman-based real-time PCR analysis; type: functional; conditions: Human immunodeficiency virus 1, A549, 48 h; outline: as §2
HeLa = assay: Cytotoxicity against human HeLa cells at 19 uM after 48 hrs by CellTiter 96 AQueous one solution cell proliferation assay; type: cell-based; outline: as §3
[11] = Cytotoxicity against human PBMC after 48 hrs by CellTiter 96 AQueous one solution cell proliferation assay; type: cell-based
[12] = tested on: Human immunodeficiency virus 1; assay: Antiviral activity against HIV1/VSV-G pseudovirus infected in human A549 cells assessed as downregulation of U5/gag gene expression after 48 hrs by Taqman-based real-time PCR analysis; type: functional; outline: as §2
[13] = tested on: Human immunodeficiency virus 1; assay: Antiviral activity against HIV1/VSV-G pseudovirus infected in human A549 cells assessed as downregulation of R/U5 gene expression after 48 hrs by Taqman-based real-time PCR analysis; type: functional; outline: as §2
[14] = Human immunodeficiency virus 1, isolate BAL, PBMC, 168 h
[15] = Human immunodeficiency virus 1, isolate 89.6, PBMC, 168 h
[16] = Human immunodeficiency virus 1, isolate LAV0.04, PBMC, 168 h
[17] = Human immunodeficiency virus 1, isolate SF162, PBMC, 168 h

SMILES | pIC50 [1] | pIC50 [2] | pIC50 [3] | pIC50 [4] | Activity [5] | pIC50 [5, 14] | Activity [7] | pIC50 [7, 15] | Activity [8] | pIC50 [8, 16] | Activity [9] | pIC50 [9, 17] | other results
COc1cc2c(O[C@@H]3OC[C@@H](O)[C@H](O)[C@H]3O)c3c(c(-c4ccc5c(c4)OCO5)c2cc1OC)C(=O)OC3 | 6.29 | – | – | – | – | – | – | – | – | – | – | – | –
COc1cc2c(O[C@@H]3O[C@H](CO)[C@@H](O)[C@H](O)[C@H]3O)c3c(c(-c4ccc5c(c4)OCO5)c2cc1OC)C(=O)OC3 | 6.11 | – | – | – | – | – | – | – | – | – | – | – | –
COc1cc2c(O)c3c(c(-c4ccc5c(c4)OCO5)c2cc1OC)C(=O)OC3 [DIPHYLLIN] | 5.77 | – | – | – | – | – | – | – | – | – | – | – | –
Cc1ccnc2c1NC(=O)c1cccnc1N2C1CC1 [NEVIRAPINE] | – | 6.81 | 6.27 | < 4.00 | – | – | – | – | – | – | – | – | –
COc1cc2c(O[C@@H]3O[C@H](C)[C@@H](O)[C@H](O)[C@H]3O)c3c(c(-c4ccc5c(c4)OCO5)c2cc1OC)C(=O)OC3 [PATENTIFLORIN A] | 7.57 | 7.21 | 6.97 | 7.33 | Dose-dependent effect | 7.52 | Dose-dependent effect | 7.49 | Dose-dependent effect | 7.62 | Dose-dependent effect | 7.43 | pIC50 ([5]; pbmc): 7.49; inhibition at 0.005 µg/mL [6]: 75%; pIC50 ([7]; pbmc): 7.51; pIC50 ([8]; pbmc): 7.49; Activity (A549): Non-Toxic; pIC50 ([9]; pbmc): 7.52; inhibition at 0.005 µg/mL [10]: 75%; Activity (HeLa): Non-Toxic; CC50 at 48 h [11]: 75000 nM
Cc1cn([C@H]2C[C@H](N=[N+]=[N-])[C@@H](CO)O2)c(=O)[nH]c1=O [ZIDOVUDINE] | – | 5.45 | 7.14 | 8.28 | Dose-dependent effect | 7.11 | Dose-dependent effect | 7.02 | Dose-dependent effect | 7.10 | Dose-dependent effect | 7.07 | Activity [12]: Dose-dependent effect; inhibition (INH) [12]: 40%; Activity [13]: Dose-dependent effect; inhibition (INH) [13]: 40%
